Drawing on ChEMBL document CHEMBL1124598, “Benzofuro[2,3-c]pyridin-6-ols: synthesis, affinity for opioid-receptor subtypes, and antinociceptive activity” (J Med Chem, 1989), this text covers ED50 for 9 molecules.

For this experiment, the system named is Mus musculus. The experiment can be described thus: Analgesic activity 30 min after subcutaneous administration in mouse by using PQW test. To be noted: sc, 0.5 h. The format is functional. The procedure, abridged:
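Male CF-1 mice (18-23 g), ten per dose; compound given sc, then 30 min later phenylquinone 3.75 mg/kg in 5% aqueous ethanol ip. Mice observed 10 min in free-moving cages for abdominal stretching. ED50 determined with 95% confidence limits.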

Broadly, the ED50 is the dose at which the effect has come halfway, by size or by number of responders. `CC[C@@]12CCN(CC3CCCC3)C[C@@H]1Oc1ccc(O)cc12` had a median effective dose (ED50) of 0.0521 µmol/kg.
Molecule `CCCN1CC[C@@]2(CC)c3cc(O)ccc3O[C@H]2C1` came in with a median effective dose (ED50) of 0.0051 µmol/kg.
`CC[C@@]12CCN(C)C[C@@H]1Oc1ccc(O)cc12` returned an ED50 of 0.005 µmol/kg.
Molecule `CC[C@@]12CCN(CC3CCC3)C[C@@H]1Oc1ccc(O)cc12` registered a 50% effective dose (ED50) of 0.00145 µmol/kg.
As for `CC[C@@]12CCN(Cc3ccoc3)C[C@@H]1Oc1ccc(O)cc12`, the median effective dose (ED50) was 0.0512 µmol/kg.
The figure for `CC[C@@]12CCN(CC3CCCO3)C[C@@H]1Oc1ccc(O)cc12` (some centres undefined) is 0.005 µmol/kg; for `CC[C@@]12CCN(Cc3ccco3)C[C@@H]1Oc1ccc(O)cc12` it is 0.0908 µmol/kg; for `CC[C@@]12CCN(CC3CC3)C[C@@H]1Oc1ccc(O)cc12` it is 0.00119 µmol/kg.
As to `CC[C@@]12CCN(CCc3ccccc3)C[C@@H]1Oc1ccc(O)cc12`, the 50% effect level (ED50) was put at a dose of 0.00037 µmol/kg.
